Measurements published in ChEMBL document CHEMBL1687776, “Origin and molecular evolution of the determinant of methicillin resistance in staphylococci” (2010).
In brackets after ≈: the same amount, converted by molar mass.

Test system: Staphylococcus vitulinus
Assay: Antibacterial activity against methicillin-resistant mecA-positive Staphylococcus vitulinus SVMP06 by agar dilution method
Assay type: functional
Conditions: Mammaliicoccus vitulinus
Outline: (§1)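 MIC by agar dilution on Mueller-Hinton agar per CLSI guidance; resistance judged against CLSI breakpoints. Strains were animal or food isolates (type strains for S. sciuri subspecies), typed by hsp60 and/or sodA sequencing; mecA homologue carriage checked by PCR with degenerate primers. Agents tested: oxacillin, ampicillin, ceftizoxime, ceftriaxone, cefoxitin.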

Row | SMILES | MIC [µg/mL]
1 | CO/N=C(\C(=O)N[C@@H]1C(=O)N2C(C(=O)O)=C(CSc3nc(=O)c(O)nn3C)CS[C@H]12)c1csc(N)n1 [CEFTRIAXONE] | 2 (≈ 3.61 µM)

Test system: Staphylococcus fleurettii
Assay: Antibacterial activity against methicillin-resistant mecA-positive Staphylococcus fleurettii SFMP07 by agar dilution method
Assay type: functional
Conditions: Mammaliicoccus fleurettii
Outline: as §1

Row | SMILES | MIC [µg/mL]
2 | CO/N=C(\C(=O)N[C@@H]1C(=O)N2C(C(=O)O)=C(CSc3nc(=O)c(O)nn3C)CS[C@H]12)c1csc(N)n1 [CEFTRIAXONE] | 8 (≈ 14.4 µM)

Test system: Staphylococcus fleurettii
Assay: Antibacterial activity against methicillin-resistant mecA-positive Staphylococcus fleurettii SFMP02 by agar dilution method
Assay type: functional
Conditions: Mammaliicoccus fleurettii
Outline: as §1

Row | SMILES | MIC [µg/mL]
3 | CO/N=C(\C(=O)N[C@@H]1C(=O)N2C(C(=O)O)=C(CSc3nc(=O)c(O)nn3C)CS[C@H]12)c1csc(N)n1 [CEFTRIAXONE] | 16 (≈ 28.9 µM)

Test system: Staphylococcus vitulinus
Assay: Antibacterial activity against mecA-negative Staphylococcus vitulinus SVMN08 by agar dilution method
Assay type: functional
Conditions: Mammaliicoccus vitulinus
Outline: (§2)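 MIC by agar dilution on Mueller-Hinton agar following CLSI guidelines. Resistance was assigned using CLSI breakpoints. Agents tested were oxacillin, ampicillin, ceftizoxime, ceftriaxone and cefoxitin. Strains were from animal or food sources and identified by hsp60 and/or sodA sequencing. mecA absence was assessed by PCR with degenerate primers for mecA and its homologues.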

Row | SMILES | MIC [µg/mL]
4 | CO/N=C(\C(=O)N[C@@H]1C(=O)N2C(C(=O)O)=C(CSc3nc(=O)c(O)nn3C)CS[C@H]12)c1csc(N)n1 [CEFTRIAXONE] | 0.25 (≈ 0.451 µM)

Test system: Staphylococcus fleurettii
Assay: Antibacterial activity against methicillin-resistant mecA-positive Staphylococcus fleurettii SFMP05 by agar dilution method
Assay type: functional
Conditions: Mammaliicoccus fleurettii
Outline: as §1

Row | SMILES | MIC [µg/mL]
5 | CO/N=C(\C(=O)N[C@@H]1C(=O)N2C(C(=O)O)=C(CSc3nc(=O)c(O)nn3C)CS[C@H]12)c1csc(N)n1 [CEFTRIAXONE] | 8 (≈ 14.4 µM)

Test system: Staphylococcus vitulinus
Assay: Antibacterial activity against methicillin-resistant mecA-positive Staphylococcus vitulinus SVMP02 by agar dilution method
Assay type: functional
Conditions: Mammaliicoccus vitulinus
Outline: as §1

Row | SMILES | MIC [µg/mL]
6 | CO/N=C(\C(=O)N[C@@H]1C(=O)N2C(C(=O)O)=C(CSc3nc(=O)c(O)nn3C)CS[C@H]12)c1csc(N)n1 [CEFTRIAXONE] | 2 (≈ 3.61 µM)

Test system: Staphylococcus fleurettii
Assay: Antibacterial activity against mecA-negative Staphylococcus fleurettii SFMN01 by agar dilution method
Assay type: functional
Conditions: Mammaliicoccus fleurettii
Outline: as §2

Row | SMILES | MIC [µg/mL]
7 | CO/N=C(\C(=O)N[C@@H]1C(=O)N2C(C(=O)O)=C(CSc3nc(=O)c(O)nn3C)CS[C@H]12)c1csc(N)n1 [CEFTRIAXONE] | 4 (≈ 7.21 µM)

Test system: not listed separately
Assay: Antibacterial activity against methicillin-resistant mecA-positive Staphylococcus sciuri subsp. sciuri ATCC 29062T by agar dilution method
Assay type: functional
Conditions: Mammaliicoccus sciuri
Outline: as §1

Row | SMILES | MIC [µg/mL]
8 | CO/N=C(\C(=O)N[C@@H]1C(=O)N2C(C(=O)O)=C(CSc3nc(=O)c(O)nn3C)CS[C@H]12)c1csc(N)n1 [CEFTRIAXONE] | 8 (≈ 14.4 µM)

Test system: Staphylococcus vitulinus
Assay: Antibacterial activity against mecA-negative Staphylococcus vitulinus SVMN04 by agar dilution method
Assay type: functional
Conditions: Mammaliicoccus vitulinus
Outline: as §1

Row | SMILES | MIC [µg/mL]
9 | CO/N=C(\C(=O)N[C@@H]1C(=O)N2C(C(=O)O)=C(CSc3nc(=O)c(O)nn3C)CS[C@H]12)c1csc(N)n1 [CEFTRIAXONE] | 2 (≈ 3.61 µM)

Test system: Staphylococcus vitulinus
Assay: Antibacterial activity against mecA-negative Staphylococcus vitulinus SVMN12 by agar dilution method
Assay type: functional
Conditions: Mammaliicoccus vitulinus
Outline: as §1

Row | SMILES | MIC [µg/mL]
10 | CO/N=C(\C(=O)N[C@@H]1C(=O)N2C(C(=O)O)=C(CSc3nc(=O)c(O)nn3C)CS[C@H]12)c1csc(N)n1 [CEFTRIAXONE] | 1 (≈ 1.8 µM)

Test system: Staphylococcus vitulinus
Assay: Antibacterial activity against mecA-negative Staphylococcus vitulinus SVMN09 by agar dilution method
Assay type: functional
Conditions: Mammaliicoccus vitulinus
Outline: as §1

Row | SMILES | MIC [µg/mL]
11 | CO/N=C(\C(=O)N[C@@H]1C(=O)N2C(C(=O)O)=C(CSc3nc(=O)c(O)nn3C)CS[C@H]12)c1csc(N)n1 [CEFTRIAXONE] | 2 (≈ 3.61 µM)

Test system: Staphylococcus fleurettii
Assay: Antibacterial activity against methicillin-resistant mecA-positive Staphylococcus fleurettii SFMP08 by agar dilution method
Assay type: functional
Conditions: Mammaliicoccus fleurettii
Outline: as §1

Row | SMILES | MIC [µg/mL]
12 | CO/N=C(\C(=O)N[C@@H]1C(=O)N2C(C(=O)O)=C(CSc3nc(=O)c(O)nn3C)CS[C@H]12)c1csc(N)n1 [CEFTRIAXONE] | 16 (≈ 28.9 µM)

Test system: Staphylococcus vitulinus
Assay: Antibacterial activity against mecA-negative Staphylococcus vitulinus SVMN06 by agar dilution method
Assay type: functional
Conditions: Mammaliicoccus vitulinus
Outline: as §1

Row | SMILES | MIC [µg/mL]
13 | CO/N=C(\C(=O)N[C@@H]1C(=O)N2C(C(=O)O)=C(CSc3nc(=O)c(O)nn3C)CS[C@H]12)c1csc(N)n1 [CEFTRIAXONE] | 4 (≈ 7.21 µM)

Test system: Staphylococcus fleurettii
Assay: Antibacterial activity against methicillin-resistant mecA-positive Staphylococcus fleurettii SFMP06 by agar dilution method
Assay type: functional
Conditions: Mammaliicoccus fleurettii
Outline: as §1

Row | SMILES | MIC [µg/mL]
14 | CO/N=C(\C(=O)N[C@@H]1C(=O)N2C(C(=O)O)=C(CSc3nc(=O)c(O)nn3C)CS[C@H]12)c1csc(N)n1 [CEFTRIAXONE] | 32 (≈ 57.7 µM)

Test system: Staphylococcus vitulinus
Assay: Antibacterial activity against mecA-negative Staphylococcus vitulinus SVMN11 by agar dilution method
Assay type: functional
Conditions: Mammaliicoccus vitulinus
Outline: as §1

Row | SMILES | MIC [µg/mL]
15 | CO/N=C(\C(=O)N[C@@H]1C(=O)N2C(C(=O)O)=C(CSc3nc(=O)c(O)nn3C)CS[C@H]12)c1csc(N)n1 [CEFTRIAXONE] | 4 (≈ 7.21 µM)

Test system: Staphylococcus fleurettii
Assay: Antibacterial activity against methicillin-resistant mecA-positive Staphylococcus fleurettii SFMP01(CCUG 43834T) by agar dilution method
Assay type: functional
Conditions: Mammaliicoccus fleurettii
Outline: as §1

Row | SMILES | MIC [µg/mL]
16 | CO/N=C(\C(=O)N[C@@H]1C(=O)N2C(C(=O)O)=C(CSc3nc(=O)c(O)nn3C)CS[C@H]12)c1csc(N)n1 [CEFTRIAXONE] | 16 (≈ 28.9 µM)

Test system: not listed separately
Assay: Antibacterial activity against methicillin-resistant mecA-positive Staphylococcus sciuri subsp. rodentium ATCC 700061T by agar dilution method
Assay type: functional
Conditions: Mammaliicoccus sciuri
Outline: as §1

Row | SMILES | MIC [µg/mL]
17 | CO/N=C(\C(=O)N[C@@H]1C(=O)N2C(C(=O)O)=C(CSc3nc(=O)c(O)nn3C)CS[C@H]12)c1csc(N)n1 [CEFTRIAXONE] | 8 (≈ 14.4 µM)
